Reference: ChEMBL document CHEMBL3272076, “Synthesis and biological evaluation of omega-homologues of prostaglandin E1” (1976)
Activity calls are given as the source filed them. No cut-off for these calls is given here.

Experiments:
Canis familiaris [1] = assay: Gastric antisecretory activity in iv dosed Mongrel dog with heidenhain pouches assessed as inhibition of histamine-induced total acid output administered as single bolus dose at 1 hr post histamine challenge; type: functional; conditions: Canis lupus familiaris
In short: (§1)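 Dogs fasted 18 h, placed in Pavlov stands and infused iv with 0.15 M NaCl. Pouch secretion was collected every 15 min. After basal secretion, histamine was infused at 1.0 mg/h (about 60 μg/kg/h, about 75% of maximal). At the steady-state plateau (about 1 h), a single iv bolus was given, logarithmically spaced, usually 1.0-100 μg/kg. Total acidity was titrated with 0.1 N NaOH to pH 7.0. ED50 is 50% inhibition of total acid output.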

[2] = Muscle stimulating activity in Mongolian gerbil colon treated every 4 mins relative to PGE1; type: functional, Meriones unguiculatus
In short: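 Colon from adult male gerbils killed by cervical dislocation, bath oxygenated; isotonic longitudinal contractions recorded. Two doses each of test compound and PGE1 given at 4-min intervals in Latin square order, with a rinse after each. Four contractions per dose; relative potency computed by the Finney method. Compounds were dissolved in isoosmotic sodium phosphate buffer, pH 7.4.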

Canis familiaris [3] = assay: Gastric antisecretory activity in Mongrel dog with heidenhain pouches assessed as inhibition of histamine-induced total acid output at 1 to 100 ug/kg, iv administered as single bolus dose at 1 hr post histamine challenge relative to PGE1; type: functional, Canis lupus familiaris; in short: as §1
Rattus norvegicus = assay: Hypotensive activity in iv dosed Charles River CD rat assessed as decrease in mean blood pressure administered as single bolus dose relative to PGE1; type: functional; set-up: Activity: scale not given: the % may be the effect or the level left
In short: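 Male rats, 200–300 g, anesthetized with urethane 1.5 g/kg ip. They received heparin 5 mg/kg iv, then atropine 5 mg/kg and pentolinium 10 mg/kg sc. Body temperature held at […] ± 0.5 °C. Carotid pressure recorded; femoral iv bolus doses of test and PGE1 given in a Latin square. Maximal fall in mean pressure read, with 4–8 replicates per dose, and potency from a four-point parallel line assay (Finney).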

Canis familiaris [4] = assay: Gastric antisecretory activity in Mongrel dog with heidenhain pouches assessed as inhibition of histamine-induced total acid output at 30 ug/kg, iv administered as single bolus dose at 1 hr post histamine challenge; type: functional, organism-based; conditions: Canis lupus familiaris; in short: as §1
Canis familiaris [5] = assay: Gastric antisecretory activity in Mongrel dog with heidenhain pouches assessed as inhibition of histamine-induced total acid output at 100 ug/kg, iv administered as single bolus dose at 1 hr post histamine challenge; type: functional, organism-based; conditions: Canis lupus familiaris; in short: as §1

Structure (SMILES)	ED50 (Canis familiaris [1])	fold change (FC) [2]	fold change (FC) (Canis familiaris [3])	fold change (FC) (Rattus norvegicus)	Activity (Rattus norvegicus)	inhibition (Canis familiaris [4])	inhibition (Canis familiaris [5])
CCCCCC[C@H](O)/C=C/C1[C@H](O)CC(=O)[C@@H]1CCCCCCC(=O)O (mixture of isomers)	5.8 µg/kg	0.54	1.13	0.68			
CCCCCCC[C@H](O)/C=C/C1[C@H](O)CC(=O)[C@@H]1CCCCCCC(=O)O (mixture of isomers)	30 µg/kg	0.064	0.25	0.84	84%		
CCCCCCCC[C@H](O)/C=C/C1[C@H](O)CC(=O)[C@@H]1CCCCCCC(=O)O (mixture of isomers)		0.005		0.42		inactive	
CCCCCCCCC[C@H](O)/C=C/C1[C@H](O)CC(=O)[C@@H]1CCCCCCC(=O)O (mixture of isomers)		0.006		<0.12			Active
CCCCC[C@H](O)/C=C/[C@H]1[C@H](O)CC(=O)[C@@H]1CCCCCCC(=O)O [ALPROSTADIL]	7.59 µg/kg						
